Test results reported in ChEMBL document CHEMBL1152501, “Mannosylated saponins based on oleanolic and glycyrrhizic acids. Towards synthetic colloidal antigen delivery systems” (2009).

Columns and labels:
[1] = Immunostimulatory activity in C57BL/6 mouse BMDC assessed as increase in mean fluorescence intensity of CD86 expression at 10 ug relative to untreated control; type: functional
How it was run: (§1)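 Bone marrow stem cells from C57Bl/6 J mice grown 6 days in IMDM with 5% FBS, penicillin/streptomycin, glutamax, 2-mercaptoethanol and 20 ng/ml GM-CSF, 37 °C, 5% CO2. Seeded at 5 × 10^5 cells/mL and pulsed with formulations holding 10 µg saponin (cholesterol/phosphatidylcholine film hydration); LPS 10 µg/mL positive control. After 48 h, flow cytometry gated on propidium iodide-negative CD11c+ cells. MFI divided by medium-only MFI. Run 1–3 times.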

[2] = Immunostimulatory activity in C57BL/6 mouse BMDC assessed as increase in mean fluorescence intensity of MHC class2 expression at 10 ug relative to untreated control; type: functional; how it was run: as §1

| Structure (SMILES) | fold change (FC) [1] | fold change (FC) [2] |
| --- | --- | --- |
| COC(=O)[C@H]1O[C@@H](O[C@H]2CC[C@]3(C)[C@H]4C(=O)C=C5[C@@H]6C[C@@](C)(C(=O)O)CC[C@]6(C)CC[C@@]5(C)[C@]4(C)CC[C@H]3C2(C)C)[C@H](O[C@@H]2O[C@H](C(=O)O)[C@@H](O)[C@H](O)[C@H]2O)[C@@H](O)[C@@H]1O | 0.9 | 1.5 |
| COC(=O)[C@H]1O[C@@H](O[C@H]2CC[C@]3(C)[C@H]4C(=O)C=C5[C@@H]6C[C@@](C)(C(=O)O[C@@H]7O[C@H](CO)[C@@H](O)[C@H](O)[C@H]7O)CC[C@]6(C)CC[C@@]5(C)[C@]4(C)CC[C@H]3C2(C)C)[C@H](O[C@@H]2O[C@H](C(=O)O)[C@@H](O)[C@H](O)[C@H]2O)[C@@H](O)[C@@H]1O | 1.3 | 1.3 |
| COC(=O)[C@H]1O[C@@H](O[C@H]2[C@H](O[C@H]3CC[C@]4(C)[C@H]5C(=O)C=C6[C@@H]7C[C@@](C)(C(=O)O)CC[C@]7(C)CC[C@@]6(C)[C@]5(C)CC[C@H]4C3(C)C)O[C@H](C(=O)O)[C@@H](O)[C@@H]2O)[C@H](O)[C@@H](O)[C@@H]1O | 0.9 | 1.4 |
| COC(=O)[C@H]1O[C@@H](O[C@H]2[C@H](O[C@H]3CC[C@]4(C)[C@H]5C(=O)C=C6[C@@H]7C[C@@](C)(C(=O)O[C@@H]8O[C@H](CO)[C@@H](O)[C@H](O)[C@H]8O)CC[C@]7(C)CC[C@@]6(C)[C@]5(C)CC[C@H]4C3(C)C)O[C@H](C(=O)O)[C@@H](O)[C@@H]2O)[C@H](O)[C@@H](O)[C@@H]1O | 1 | 1.1 |
| CC1(C)CC[C@]2(C(=O)O[C@H]3O[C@H](CO)[C@@H](O)[C@H](O)[C@@H]3O[C@H]3O[C@H](CO)[C@@H](O)[C@H](O)[C@@H]3O[C@H]3O[C@H](CO)[C@@H](O)[C@H](O)[C@@H]3O)CC[C@]3(C)C(=CC[C@@H]4[C@@]5(C)CC[C@H](O[C@H]6O[C@H](CO)[C@@H](O)[C@H](O)[C@@H]6O[C@H]6O[C@H](CO)[C@@H](O)[C@H](O)[C@@H]6O[C@H]6O[C@H](CO)[C@@H](O)[C@H](O)[C@@H]6O)C(C)(C)[C@@H]5CC[C@]43C)[C@@H]2C1 | 0.9 | 1 |
| CC1(C)CC[C@]2(C(=O)O[C@H]3O[C@H](CO[C@H]4O[C@H](CO)[C@@H](O)[C@H](O)[C@@H]4O)[C@@H](O)[C@H](O[C@H]4O[C@H](CO)[C@@H](O)[C@H](O)[C@@H]4O)[C@@H]3O)CC[C@]3(C)C(=CC[C@@H]4[C@@]5(C)CC[C@H](O[C@H]6O[C@H](CO[C@H]7O[C@H](CO)[C@@H](O)[C@H](O)[C@@H]7O)[C@@H](O)[C@H](O[C@H]7O[C@H](CO)[C@@H](O)[C@H](O)[C@@H]7O)[C@@H]6O)C(C)(C)[C@@H]5CC[C@]43C)[C@@H]2C1 | 2 | 1.3 |
| CC1(C)CC[C@]2(C(=O)O)CC[C@]3(C)C(=CC[C@@H]4[C@@]5(C)CC[C@H](O[C@H]6O[C@H](CO)[C@@H](O)[C@H](O)[C@@H]6O[C@H]6O[C@H](CO)[C@@H](O)[C@H](O)[C@@H]6O)C(C)(C)[C@@H]5CC[C@]43C)[C@@H]2C1 | 1.2 | 1.6 |
| COC(=O)[C@H]1O[C@@H](O[C@H]2[C@H](O[C@H]3CC[C@]4(C)[C@H]5C(=O)C=C6[C@@H]7C[C@@](C)(C(=O)O)CC[C@]7(C)CC[C@@]6(C)[C@]5(C)CC[C@H]4C3(C)C)O[C@H](C(=O)OC)[C@@H](O)[C@@H]2O)[C@H](O)[C@@H](O)[C@@H]1O | 0.9 | 1.1 |
| CC1(C)CC[C@]2(C(=O)O)CC[C@]3(C)C(=CC[C@@H]4[C@@]5(C)CC[C@H](O[C@H]6O[C@H](CO)[C@@H](O)[C@H](O)[C@@H]6O[C@H]6O[C@H](CO)[C@@H](O)[C@H](O)[C@@H]6O[C@H]6O[C@H](CO)[C@@H](O)[C@H](O)[C@@H]6O)C(C)(C)[C@@H]5CC[C@]43C)[C@@H]2C1 | 0.8 | 1.1 |
